From ChEMBL document CHEMBL1137350, “Discovery of a new class of macrocyclic antagonists to the human motilin receptor” (J Med Chem, 2006)

How the values were obtained:
Motilin receptor [1] = target: T1, Motilin receptor (Homo sapiens, UniProt O43193); assay: Displacement of [125I]motilin from human MOTR
Method in brief: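 Competition binding on isolated membranes expressing human motilin receptor, with radioiodinated porcine motilin ([125I]-motilin) as tracer. 11-point concentration curves gave Ki, with a top test concentration of 10 µM. Compounds came from 10 mM DMSO stocks stored at -60 °C.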

Motilin receptor [2] = target: T1, Motilin receptor; assay: Activity at human MOTR expressed in CHO cells assessed as inhibition of motilin-induced calcium release upto 10 uM; type: functional, cell-based; settings: filed as antagonist
Method in brief: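 Aequorin luminescence assay on whole CHO cells expressing cloned human motilin receptor, measuring inhibition of motilin-induced Ca2+ release. Agonist activity was also checked at concentrations up to 10 µM. Compounds were TFA salts held as 10 mM DMSO stocks at -60 °C.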

Motilin receptor [3] = target: T1, Motilin receptor; assay: Activity at human MOTR expressed in CHO cells assessed as inhibition of motilin-induced calcium release; type: functional, cell-based
Method in brief: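 Whole CHO cells expressing cloned human motilin receptor; intracellular Ca2+ release evoked by motilin read out by aequorin luminescence. Compounds were tested in antagonist mode and also checked for agonist activity at concentrations up to 10 µM. Compound stocks were 10 mM in DMSO, stored at -60 °C.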

T1 sequence (O43193 whole entry): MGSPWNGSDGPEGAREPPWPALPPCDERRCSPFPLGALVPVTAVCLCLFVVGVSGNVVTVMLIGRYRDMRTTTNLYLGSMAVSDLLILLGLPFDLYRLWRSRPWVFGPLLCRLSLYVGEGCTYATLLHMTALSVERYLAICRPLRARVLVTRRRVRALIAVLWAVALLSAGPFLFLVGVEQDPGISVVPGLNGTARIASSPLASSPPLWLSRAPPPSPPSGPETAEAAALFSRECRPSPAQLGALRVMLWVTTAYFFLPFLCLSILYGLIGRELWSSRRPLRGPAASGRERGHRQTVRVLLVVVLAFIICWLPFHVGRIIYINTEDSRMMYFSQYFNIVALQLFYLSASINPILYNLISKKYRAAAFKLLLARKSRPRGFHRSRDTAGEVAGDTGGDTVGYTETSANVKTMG

Compound | Ki (Motilin receptor [1]) [µM] | Activity (Motilin receptor [2]) | IC50 (Motilin receptor [3]) [µM]
CCC[C@@H]1NC(=O)[C@@H](C(C)C)NC(=O)[C@@H](CCc2ccccc2)NCCOc2ccccc2CCCNC1=O | 1.49 | Antagonist | –
CCC[C@H]1NC(=O)[C@@H](C(C)C)NC(=O)[C@@H](Cc2ccc(O)cc2)NCCOc2ccccc2/C=C/CNC1=O | 0.335 | Antagonist | –
CCC[C@@H]1NC(=O)[C@@H](C(C)C)NC[C@@H](Cc2ccc(O)cc2)NCCOc2ccccc2CCCNC1=O | 3.24 | Antagonist | –
CCC[C@@H]1NC(=O)[C@@H](C(C)C)NC(=O)[C@@H](Cc2ccc(O)cc2)NCCc2ccccc2CCCCNC1=O | 6.06 | Antagonist | –
CCC[C@@H]1NC(=O)[C@@H](C(C)C)NC(=O)[C@@H](C(C)C)NCCOc2ccccc2/C=C/CNC1=O | 3.57 | Antagonist | –
CCC[C@@H]1NC(=O)[C@@H](C(C)C)NC(=O)[C@@H](Cc2ccc(O)cc2)N(C(C)=O)CCOc2ccccc2CCCNC1=O | 6.39 | Antagonist | –
CC[C@H](C)[C@H](NC(=O)[C@@H]1CCCN1C(=O)[C@@H](NC(=O)[C@@H](N)Cc1ccccc1)C(C)C)C(=O)N[C@@H](Cc1ccccc1)C(=O)N[C@H](C(=O)N[C@@H](Cc1ccc(O)cc1)C(=O)NCC(=O)N[C@@H](CCC(=O)O)C(=O)N[C@@H](CC(C)C)C(=O)N[C@@H](CCC(N)=O)C(=O)N[C@@H](CCCNC(=N)N)C(=O)N[C@@H](CCSC)C(=O)N[C@@H](CCC(N)=O)C(=O)N[C@@H](CCC(=O)O)C(=O)N[C@@H](CCCCN)C(=O)N[C@@H](CCC(=O)O)C(=O)N[C@@H](CCCNC(=N)N)C(=O)N[C@@H](CC(N)=O)C(=O)N[C@@H](CCCCN)C(=O)NCC(=O)N[C@@H](CCC(N)=O)C(=O)O)[C@@H](C)O [MOTILIN] | 0.00036 | – | –
CC(C)[C@H]1NC(=O)[C@@H](Cc2ccc(O)cc2)NCCOc2ccccc2/C=C/CNC(=O)[C@H](C)NC1=O | 1.39 | Antagonist | –
CCC[C@@H]1NC(=O)[C@@H](C(C)C)NC(=O)[C@@H](Cc2ccc(O)cc2)NCc2ccccc2CCCCNC1=O | > 10 | Antagonist | –
CCC[C@@H]1NC(=O)[C@@H](C)NC(=O)[C@@H](Cc2ccc(O)cc2)NCCOc2ccccc2/C=C/CNC1=O | 0.196 | Antagonist | –
CCC[C@@H]1NC(=O)[C@@H](C(C)C)NC(=O)[C@@H](CCC(=O)O)NCCOc2ccccc2/C=C/CNC1=O | > 10 | Antagonist | –
CC(C)C[C@@H]1NC(=O)[C@@H](C(C)C)NC(=O)[C@@H](Cc2ccc(O)cc2)NCCOc2ccccc2/C=C/CNC1=O | 0.062 | Antagonist | –
CCC[C@@H]1NC(=O)[C@@H](C(C)C)NC(=O)[C@@H](CCCCN)NCCOc2ccccc2/C=C/CNC1=O | > 10 | Antagonist | –
CCC[C@@H]1NC(=O)[C@@H](C(C)C)NC(=O)[C@@H](Cc2ccc(O)cc2)NCCCCc2ccccc2CCNC1=O | 6.06 | Antagonist | –
CC(C)[C@H]1NC(=O)[C@@H](Cc2ccc(O)cc2)NCCOc2ccccc2/C=C/CNC(=O)[C@H](CO)NC1=O | 0.65 | Antagonist | –
CCC[C@@H]1NC(=O)[C@@H](C(C)C)NC(=O)[C@@H](Cc2ccc(O)cc2)NCCc2ccccc2/C=C/CNC1=O | 9.73 | Antagonist | –
CCC[C@@H]1NC(=O)[C@@H](C(C)C)N(C)C(=O)[C@@H](Cc2ccc(O)cc2)NCCOc2ccccc2CCCNC1=O | > 10 | Antagonist | –
CCC[C@@H]1NC(=O)[C@@H](C(C)C)NC(=O)[C@@H](Cc2ccc(O)cc2)NCCOc2ccccc2CCCNC1=O | 0.055 | Antagonist | –
CCC[C@@H]1NC(=O)[C@@H](C(C)C)NC(=O)[C@@H](Cc2ccccc2)NCCOc2ccccc2CCCNC1=O | 0.057 | Antagonist | –
CCC[C@@H]1NC(=O)[C@H](C(C)C)NC(=O)[C@@H](Cc2ccc(O)cc2)NCCOc2ccccc2/C=C/CNC1=O | > 10 | Antagonist | –
CCC[C@H](NC(=O)[C@H](NC(=O)[C@@H](Cc1ccc(O)cc1)NCCOc1ccccc1/C=C/CNC(C)=O)C(C)C)C(N)=O | > 10 | Antagonist | –
CCC[C@H](NC(=O)[C@H](NC(=O)[C@H](N)Cc1ccc(O)cc1)C(C)C)C(N)=O | > 10 | Antagonist | –
CCC[C@@H]1NC(=O)[C@@H](C(C)C)NC(=O)[C@@H](Cc2c[nH]c3ccccc23)NCCOc2ccccc2CCCNC1=O | 0.255 | Antagonist | –
CCC[C@@H]1NC(=O)[C@@H](C(C)C)NC(=O)[C@@H](Cc2cccc3ccccc23)NCCOc2ccccc2CCCNC1=O | 0.0083 | Antagonist | –
CCC[C@@H]1NC(=O)[C@@H](C(C)C)NC(=O)[C@@H](CC2CCCCC2)NCCOc2ccccc2CCCNC1=O | 3.25 | Antagonist | –
CCC[C@@H]1NC(=O)[C@@H](C(C)C)NC(=O)[C@@H](Cc2ccccc2)NCCOc2ccccc2/C=C/CNC1=O | 0.078 | Antagonist | –

Compound | Ki (Motilin receptor [1]) [µM] | Activity (Motilin receptor [2]) | IC50 (Motilin receptor [3]) [µM]
CCC[C@@H]1NC(=O)[C@@H](Cc2ccccc2)NC(=O)[C@@H](Cc2ccc(O)cc2)NCCOc2ccccc2/C=C/CNC1=O | 1.52 | Antagonist | –
CCC[C@@H]1NC(=O)[C@@H](C(C)C)NC(=O)[C@@H](Cc2csc3ccccc23)NCCOc2ccccc2CCCNC1=O | 0.011 | Antagonist | –
CC(C)[C@H]1NC(=O)[C@@H](Cc2ccc(O)cc2)NCCOc2ccccc2/C=C/CNC(=O)[C@H](CC(=O)O)NC1=O | 2.55 | Antagonist | –
CCC[C@@H]1NC(=O)[C@@H](C(C)C)NC(=O)[C@@H](Cc2ccc(O)cc2)NCCc2ccccc2/C=C\CCNC1=O | > 10 | Antagonist | –
CCC[C@@H]1NC(=O)[C@@H](C(C)C)NC(=O)[C@H](Cc2ccc(O)cc2)NCCOc2ccccc2/C=C/CNC1=O | > 10 | Antagonist | –
CCC[C@@H]1NC(=O)[C@@H](C(C)C)NC(=O)[C@@H](Cc2ccc(O)cc2)NCCOc2ccccc2/C=C/CNC1=O | 0.137 | Antagonist | 0.074
CC(C)[C@H]1NC(=O)[C@@H](Cc2ccc(O)cc2)NCCOc2ccccc2/C=C/CNC(=O)[C@H](Cc2ccccc2)NC1=O | 0.185 | Antagonist | –
CCC[C@@H]1OC(=O)[C@@H](C(C)C)NC(=O)[C@@H](Cc2ccc(O)cc2)NCCOc2ccccc2CCCNC1=O | 1.88 | Antagonist | –
CCC[C@@H]1NC(=O)[C@@H](C(C)C)NC(=O)[C@@H](Cc2ccc(O)cc2)NCCCc2ccccc2CCNC1=O | > 10 | Antagonist | –
CCC[C@@H]1NC(=O)[C@@H](C(C)C)NC(=O)[C@@H](Cc2ccc(O)cc2)N(C)CCOc2ccccc2CCCNC1=O | 2.78 | Antagonist | –
CCC[C@@H]1NC(=O)[C@@H](C(C)C)NC(=O)[C@@H](Cc2ccc(O)cc2)NCCc2ccccc2CCCNC1=O | > 10 | Antagonist | –
CCC[C@@H]1NC(=O)[C@@H](C(C)C)NC(=O)[C@@H](Cc2ccc(O)cc2)NCCCc2ccccc2/C=C\CCNC1=O | 7.29 | Antagonist | –
CCC[C@@H]1NC(=O)[C@@H](C(C)C)NC(=O)[C@@H](Cc2ccc(O)cc2)NCCCc2ccccc2CCCNC1=O | > 10 | Antagonist | –
CCC[C@@H]1NC(=O)[C@@H](C(C)C)NC(=O)[C@@H](c2ccccc2)NCCOc2ccccc2CCCNC1=O | > 10 | Antagonist | –
CCC[C@@H]1NC(=O)[C@@H](C(C)C)NC(=O)[C@@H](C)NCCOc2ccccc2/C=C/CNC1=O | > 10 | Antagonist | –
CCC[C@@H]1NC(=O)[C@@H](C(C)C)OC(=O)[C@@H](Cc2ccc(O)cc2)NCCOc2ccccc2CCCNC1=O | 0.192 | Antagonist | –
CCC[C@@H]1NC(=O)[C@@H](C(C)C)NC(=O)[C@@H](Cc2ccc(O)cc2)NCCCCCCCCNC1=O | 1.2 | Antagonist | –
CCC[C@@H]1NC(=O)[C@@H](C(C)C)NC(=O)[C@@H](Cc2ccc(O)cc2)NC/C=C/CCNC1=O | 0.701 | Antagonist | –
CCC[C@@H]1NC(=O)[C@@H](C(C)C)NC(=O)[C@@H](Cc2ccc3ccccc3c2)NCCOc2ccccc2CCCNC1=O | 0.079 | Antagonist | –
CCC[C@@H]1NC(=O)[C@@H](CO)NC(=O)[C@@H](Cc2ccc(O)cc2)NCCOc2ccccc2/C=C/CNC1=O | > 10 | Antagonist | –
CC(C)[C@H]1NC(=O)[C@@H](Cc2ccc(O)cc2)NCCOc2ccccc2/C=C/CNC(=O)[C@H](CCCCN)NC1=O | 0.664 | Antagonist | –
CCC[C@@H]1NC(=O)[C@@H](C(C)C)NC(=O)[C@@H](Cc2ccc(O)cc2)NCCCc2ccccc2/C=C/CNC1=O | > 10 | Antagonist | –
CCC[C@@H]1NC(=O)[C@@H](CCC(=O)O)NC(=O)[C@@H](Cc2ccc(O)cc2)NCCOc2ccccc2/C=C/CNC1=O | 4.9 | Antagonist | –
CC(C)C[C@H]1C(=O)NCCCc2ccccc2OCCN[C@H](Cc2ccc(O)cc2)C(=O)N[C@H](C(C)C)C(=O)N1C | 0.222 | Antagonist | –
CCC[C@@H]1NC(=O)[C@@H](C(C)C)NC(=O)[C@@H](Cc2ccc(O)cc2)NCCOc2ccccc2CCNC1=O | 0.982 | Antagonist | –
CCC[C@@H]1NC(=O)[C@@H](C(C)C)NNC(=O)[C@@H](Cc2ccc(O)cc2)NCCOc2ccccc2CCCNC1=O | 2.37 | Antagonist | –
